Series [1] can be described thus: Potency index, ratio of IC50 for doxorubicin to IC50 for test compound against human LoVo/DX cells assessed as reduction in cell viability after 72 hrs by SRB assay. It counts as functional.
Series [2] is described as follows: Antiproliferative activity against human LoVo/DX cells assessed as reduction in cell viability after 72 hrs by SRB assay. It counts as functional, cell-based. Put shortly: (§1)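 Human colon adenocarcinoma LoVo cells and their doxorubicin-resistant subline LoVo/DX. Growth was read by sulforhodamine B (SRB) staining. IC50 values are means ± SD from at least three experiments, each in triplicate.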

The subject of series [3] is LoVo. As to the kind of experiment: Antiproliferative activity against human LoVo cells assessed as reduction in cell viability after 72 hrs by SRB assay. It counts as functional, cell-based. In short, it runs like this: as §1
For series [4], the system named is BALB/3T3. Description: Cytotoxicity against mouse BALB/3T3 cells after 72 hrs by SRB assay. It counts as cell-based. The note with it: BALB/3T3, 72 h.
Series [5] addresses Histone deacetylase. As to the kind of experiment: Inhibition of HDAC in human LoVo/DX cells using Boc-Lys(Ac)-AMC as substrate assessed as release of AMC pre-incubated for 15 mins followed by substrate addition measured after 3 hrs by indirect spectrofluorometric assay. Format: cell-based. Put shortly:
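Crude enzyme was LoVo/DX cell lysate. HDAC activity was read by an indirect spectrofluorometric assay, and IC50 was determined on the lysate.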

Series [6] has as its system Mus musculus. As to the kind of experiment: Toxicity in Balb/c mouse assessed as changes in blood morphology at 900 umol/kg. It counts as organism-based. The note with it: in vivo. Put shortly: (§2)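 Preliminary in vivo toxicity study in Balb/c mice given high doses (900 µmol/kg b.w.). Toxicity was judged from body weight changes, blood morphology and blood biochemical analysis.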

Series [7] concerns Mus musculus. Description: Toxicity in Balb/c mouse assessed as changes in blood biochemical parameters at 900 umol/kg. Format: organism-based. The note with it: in vivo. In short, it runs like this:
as §2

Series [8] has as its system Mus musculus. Description: Toxicity in Balb/c mouse assessed as changes in body weight at 900 umol/kg. Format: organism-based. The note with it: in vivo. Put shortly:
as §2

Series [9] in a line: Selectivity index, ratio of IC50 for mouse BALB/3T3 cells to IC50 for human LoVo/DX cells. It counts as functional.
Series [10] relates to LoVo. As to the kind of experiment: Selectivity index, ratio of IC50 for mouse BALB/3T3 cells to IC50 for human LoVo cells. Format: functional.
Series [11] concerns LoVo. As to the kind of experiment: Selectivity index, ratio of IC50 for human LoVo/DX cells to IC50 for human LoVo cells. Format: functional.
[12] abbreviates: Homo sapiens, LoVo, 72 h, read-out: IC50.

SMILES strings stand for the structures.

As to `S=C=NCCCCN=C=S`, in series [1], the “Ratio IC50” value is 3. Also, the IC50 was 2.35 µM in series [2] and 1.88 µM in series [3] (setting [12]).
`CCCCCNC(=S)SC[C@H](NC(C)=O)C(=O)O`: the IC50 in series [2] came to 42.8 µM; in series [4], 48.5 µM; in series [5], 3200 µM; in [3] (setting [12]) it was 36.6 µM.
Turning to `S=C=NCCCN=C=S`, the IC50 turned out to be 2.44 µM in series [2] and 1.84 µM in series [3] (setting [12]).
Take `CC(=O)N[C@@H](CSC(=S)NCCCCNC(=S)SC[C@H](NC(C)=O)C(=O)O)C(=O)O`: the IC50 turned out to be 4.84 µM in series [2], 5.54 µM in series [4], 2330 µM in [5] and 2.02 µM in series [3] (setting [12]). Besides, the Activity entry in series [6], in series [7] and in series [8] was “Non-toxic” each time.
As to `COc1ccc(CNC(=S)SC[C@H](NC(C)=O)C(=O)O)cc1`, the IC50 in [2] was 4.2 µM; in series [4], 6.9 µM; in series [5], 2940 µM; in [3] (setting [12]) it was 3.7 µM.
For `CC(=O)N[C@@H](CSC(=S)NCCCC(C)CNC(=S)SC[C@H](NC(C)=O)C(=O)O)C(=O)O` (some centres not stated), in that order: 6.6 µM, 7.99 µM, 2190 µM and 7.15 µM.
Take `CC(=O)N[C@@H](CSC(=S)Nc1ccc(NC(=S)SC[C@H](NC(C)=O)C(=O)O)cc1)C(=O)O`: the “Ratio IC50” value in series [9] and in series [10] was 3 each time. Moreover, the concentration for half-maximal inhibition (IC50) in [2] was determined as 19.4 µM; in series [4], 79.5 µM; in series [5], 290 µM; in series [3] (setting [12]), 23.5 µM.
As for `CC(=O)N[C@@H](CSC(=S)NCCCNC(=S)SC[C@H](NC(C)=O)C(=O)O)C(=O)O`, the IC50 was 9.55 µM in [2], 8.65 µM in series [4], 5960 µM in series [5] and 4.22 µM in [3] (setting [12]).
For `CC(=O)N[C@@H](CSC(=S)NCCc1ccccc1)C(=O)O`, in that order: 7.7 µM, 25.3 µM, 3450 µM and 12.7 µM.
The matching figures for `CC(=O)N[C@@H](CSC(=S)NCCCOCCOCCOCCCNC(=S)SC[C@H](NC(C)=O)C(=O)O)C(=O)O`: 7.93 µM, 7.15 µM, 4260 µM and 2.59 µM.
For the molecule `CC(=O)N[C@@H](CSC(=S)NC1CCCCC1NC(=S)SC[C@H](NC(C)=O)C(=O)O)C(=O)O` (some centres not stated), the IC50 is 473 µM in series [2], 75.2 µM in [4], 1660 µM in [5] and “Not Active” in [3] (lovo).
Consider `Cc1ccc(N=C=S)cc1N=C=S`, for which the IC50 in series [2] worked out at 47.3 µM; in series [3] (setting [12]), 35.2 µM.
As for `CC(=O)N[C@@H](CSC(=S)Nc1cccc(NC(=S)SC[C@H](NC(C)=O)C(=O)O)c1)C(=O)O`, the IC50 was over 25 µM in [2], over 100 µM in series [4], 970 µM in [5] and over 25 µM in series [3] (setting [12]).
Take `CC(=O)N[C@@H](CSC(=S)NCc1ccccc1)C(=O)O`: the IC50 turned out to be 16.8 µM in series [2], 23.4 µM in [4], 3440 µM in [5] and 11.7 µM in series [3] (setting [12]).
On to `CCCNC(=S)SC[C@H](NC(C)=O)C(=O)O`, for which the IC50 in [2] worked out at 112 µM; in series [4], 224 µM; in series [3] (setting [12]), 151 µM.
In the case of `CC(=O)N[C@@H](CSC(=S)NCC1CCCC(CNC(=S)SC[C@H](NC(C)=O)C(=O)O)C1)C(=O)O` (some centres not stated), the Ratio IC50 in [9] is 0.5. Besides, the IC50 in [2] came to 12.8 µM; in series [4], 5.88 µM; in [5], 2680 µM; in series [3] (setting [12]), 11.7 µM.
On to `CC(=O)N[C@@H](CSC(=S)Nc1ccc(C)c(NC(=S)SC[C@H](NC(C)=O)C(=O)O)c1)C(=O)O`, for which the “Ratio IC50” value in [9] and in series [10] was 3 in each case. The IC50 in series [2] amounted to 22.4 µM; in series [4], 54.7 µM; in series [5], 450 µM; in [3] (setting [12]), 20.5 µM.
With `S=C=Nc1cccc(N=C=S)c1`, the IC50 turned out to be 55.7 µM in [2] and 46.4 µM in [3] (setting [12]).
Take `CC(=O)N[C@@H](CSC(=S)NCCOCCOCCNC(=S)SC[C@H](NC(C)=O)C(=O)O)C(=O)O`: the Ratio IC50 in [9] was found to be 0.5. The IC50 in series [2] is 14.2 µM; in series [4] it was 6.87 µM; in series [5], 4370 µM; in series [3] (setting [12]), 4.62 µM.
Regarding `CC(=O)N[C@@H](CSC(=S)N[C@H]1CC[C@H](NC(=S)SC[C@H](NC(C)=O)C(=O)O)CC1)C(=O)O`, the IC50 in series [2] is 3.45 µM; in series [4] it was 7.27 µM; in series [5], 3740 µM; in series [3] (setting [12]), 5.21 µM.
For `CCCCNC(=S)SC[C@H](NC(C)=O)C(=O)O`, in that order: 134 µM, 206 µM, 3460 µM and 130 µM.
Regarding `COc1ccc(CN=C=S)cc1`, the IC50 amounted to 3.9 µM in series [2] and 3.7 µM in [3] (setting [12]).
The matching figures for `CCCCCN=C=S` [1-ISOTHIOCYANATOPENTANE]: 75.2 µM and 88.3 µM.
As for `CC(=O)N[C@@H](CS)C(=O)O` [ACETYLCYSTEINE], the IC50 in series [5] was found to be 3160 µM.
`S=C=NCc1ccccc1` [BENZYL ISOTHIOCYANATE]: the IC50 in series [2] amounted to 19.8 µM; in [3] (setting [12]), 14.5 µM.
For `S=C=Nc1ccc(N=C=S)cc1` [BITOSCANATE], in that order: 11.6 µM and 9.41 µM.
Regarding `CCCCN=C=S` [BUTYL ISOTHIOCYANATE], the IC50 in series [2] was 265 µM; in series [3] (setting [12]), 296 µM.
Consider `COc1cccc2c1C(=O)c1c(O)c3c(c(O)c1C2=O)C[C@@](O)(C(=O)CO)C[C@@H]3O[C@H]1C[C@H](N)[C@H](O)[C@H](C)O1` [DOXORUBICIN], for which the IC50 in [2] stood at 7.2 µM; in series [4] it was 0.11 µM. Moreover, the “Ratio IC50” value in [11] came to 48.
Consider `S=C=NCCc1ccccc1` [PHENETHYLISOTHIOCYANATE], for which the IC50 in [2] was 9.8 µM.
Turning to `CCCN=C=S` [PROPYL ISOTHIOCYANATE], the IC50 was determined as 177 µM in [2] and 181 µM in [3] (setting [12]).

Values taken from ChEMBL document CHEMBL3751671, “Synthesis and biological activity of diisothiocyanate-derived mercapturic acids” (Bioorg Med Chem Lett, 2016).
